For test [1], the system named is CCRF-CEM. Description: Cytotoxic concentration against CEM cells (in vitro). The note with it: Homo sapiens. Format: functional. An outline of the steps: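 Mock-infected CEM cultures exposed to compound dilutions alongside the antiviral assay and scored at day 4. CC₅₀ is the concentration reducing cell number by 50%.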
In test [2] the test system is CCRF-CEM. The test can be described thus: Activity against HIV-1 in CEM cells (in vitro). Type of test: functional, cell-based. The note with it: Homo sapiens. An outline of the steps: (§1)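 Cells at 5 × 10⁵/mL infected with HIV-1 (IIIB) or HIV-2 (ROD) at about 100 CCID50/mL, then mixed with dilutions of test compound. After 4 days, giant cell formation scored microscopically. EC₅₀ is the concentration cutting giant cells by 50%. Mean of two to four independent experiments.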

In test [3] the test system is CCRF-CEM. Description: Activity against HIV-2 in CEM cells (in vitro). Type of test: functional, cell-based. The note with it: Homo sapiens. In short, it runs like this: as §1
For test [4], the system named is MT4. The test can be described thus: Activity against HIV-1 in MT-4 cells (in vitro). Type of test: functional, cell-based. The note with it: Homo sapiens. An outline of the steps:
(§2)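 MT-4 cells at 5 × 10⁵/mL infected with HIV-1 (IIIB) or HIV-2 (ROD) at about 100 CCID50/mL and exposed to compound dilutions. After 5 days, viable cells counted by trypan blue staining. EC₅₀ is the concentration protecting cells against viral cytopathogenicity by 50%. Mean of two to four independent experiments.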

Test [5] relates to MT4. Description: Activity against HIV-2 in MT-4 cells (in vitro). Format: functional, cell-based. The note with it: Homo sapiens. In short, it runs like this: as §2
In test [6] the test system is MT4. Description: Cytotoxic concentration against MT-4 cells (in vitro). Format: functional. The note with it: Homo sapiens. In short, it runs like this: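 Mock-infected MT-4 cultures (5 × 10⁵ cells/mL) exposed to compound dilutions for 5 days. Viable cells counted by trypan blue. CC₅₀ is the concentration reducing viable cell number by 50%.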
Test [7] has as its system CEM-TK(-) (Homo sapiens). The test can be described thus: Activity against HIV-1 in CEM/TK cells (in vitro).
For test [8], the system named is CCRF-CEM. The test can be described thus: Compound was tested for activity against HIV-2 in CEM cells. Format: functional, cell-based. The note with it: Homo sapiens. In short, it runs like this: as §1

A word on the CC50: it is the concentration at which the toxic effect on the cells reaches its halfway point. By EC50 is commonly meant the concentration needed to bring the measured effect to its halfway point. As to `COC(=O)C(C)NP(=O)(OC[C@@H]1C=C[C@H](n2cc(C)c(=O)[nH]c2=O)O1)Oc1ccccc1` (stereo partly drawn), the CC50 in test [1] was 100 µM; in test [6], more than 100 µM. Besides, the EC50 is 0.182 µM in test [2]; 0.2 µM in test [3]; 0.0665 µM in test [4]; 0.067 µM in test [5]; 0.075 µM in test [7].
As to `COC(=O)C(C)NP(=O)(OCC1C=CC(n2cc(C)c(=O)[nH]c2=O)O1)Oc1cc(Cl)cc(Cl)c1` (stereo not drawn), the CC50 in test [1] was determined as 26.9 µM; in test [6], 10.5 µM. For the same molecule, the EC50 in test [2] was determined as 0.11 µM; in test [3] it was 0.15 µM; in test [4], 0.037 µM; in test [5] it was 0.12 µM; in test [7], 0.11 µM.
As for `COC(=O)C(NP(=O)(OCC1C=CC(n2cc(C)c(=O)[nH]c2=O)O1)Oc1ccccc1)C(C)C` (stereo not drawn), the CC50 in test [1] and in test [6] was more than 250 µM throughout. For the same molecule, the EC50 in test [2] was determined as 12.5 µM; in test [3] it was 12.5 µM; in test [4], 3.58 µM; in test [5], 11.2 µM; in test [7], 4 µM.
`COC(=O)C(C)NP(=O)(OC[C@@H]1C=C[C@H](n2cc(C)c(=O)[nH]c2=O)O1)Oc1cccc(C(F)(F)F)c1` (stereo partly drawn): the CC50 in test [1] is 29.8 µM; in test [6], 9.75 µM. Also, the EC50 in test [2] is 0.15 µM; in test [3], 0.15 µM; in test [4], 0.046 µM; in test [5] it was 0.11 µM; in test [7], 0.11 µM.
The molecule `COC(=O)C(C)NP(=O)(OCC1C=CC(n2cc(C)c(=O)[nH]c2=O)O1)Oc1ccc(Br)cc1Br` (stereo not drawn) registered a CC50 in test [1] of 16 µM. In addition, the values for the EC50 in test [2], in test [3] and in test [7] were 0.04 µM, 0.055 µM and 0.025 µM, respectively.
As for `COC(=O)CNP(=O)(OCC1C=CC(n2cc(C)c(=O)[nH]c2=O)O1)Oc1ccccc1` (stereo not drawn), the CC50 in test [1] and in test [6] was more than 250 µM each time. Also, the EC50 was 6 µM in test [2]; 6 µM in test [3]; 1.34 µM in test [4]; 6.71 µM in test [5]; 7 µM in test [7].
As for `COC(=O)C(CC(C)C)NP(=O)(OCC1C=CC(n2cc(C)c(=O)[nH]c2=O)O1)Oc1ccccc1` (stereo not drawn), the CC50 was more than 250 µM in test [1] and 61.5 µM in test [6]. The half-maximal effective concentration (EC50) was found to be 1.1 µM in test [2]; 2.23 µM in test [8]; 0.2 µM in test [4]; 0.47 µM in test [5]; 0.4 µM in test [7].
As for `COC(=O)C(Cc1ccccc1)NP(=O)(OCC1C=CC(n2cc(C)c(=O)[nH]c2=O)O1)Oc1ccccc1` (stereo not drawn), the figures for the half-maximal cytotoxic concentration (CC50) in test [1] and in test [6] were 216 µM and 34.1 µM, respectively. Moreover, the EC50 came to 0.8 µM in test [2]; 1.35 µM in test [3]; 0.19 µM in test [4]; 0.38 µM in test [5]; 0.33 µM in test [7].
Consider `COC(=O)C(CCSC)NP(=O)(OCC1C=CC(n2cc(C)c(=O)[nH]c2=O)O1)Oc1ccccc1` (stereo not drawn), for which the CC50 is more than 250 µM in test [1] and 22 µM in test [6]. For the same molecule, the EC50 in test [2] was determined as 0.6 µM; in test [3] it was 0.8 µM; in test [4] it was 0.23 µM; in test [5], 0.38 µM; in test [7] it was 0.33 µM.
For the molecule `COC(=O)C(C)NP(=O)(OCC1C=CC(n2cc(C)c(=O)[nH]c2=O)O1)Oc1c(F)c(F)c(F)c(F)c1F` (stereo not drawn), the CC50 in test [1] is 115 µM; in test [6], 82.2 µM. Also, the EC50 is 2.5 µM in test [2]; 3.7 µM in test [3]; 1.72 µM in test [4]; 4.07 µM in test [5]; 8.5 µM in test [7].
In the case of `COC(=O)C(C)NP(=O)(OC)OCC1C=CC(n2cc(C)c(=O)[nH]c2=O)O1` (stereo not drawn), the CC50 in test [1] and in test [6] was more than 250 µM each time. Moreover, the EC50 in test [2] was 20 µM; in test [3], 50 µM; in test [4], 25.4 µM; in test [5] it was 50.9 µM; in test [7], more than 250 µM.
Consider `CCOP(=O)(NC(C)C(=O)OC)OCC1C=CC(n2cc(C)c(=O)[nH]c2=O)O1` (stereo not drawn), for which the CC50 in test [1] and in test [6] was more than 250 µM in each case. Moreover, the EC50 in test [2] is 48 µM; in test [3] it was 240 µM; in test [4], 28.5 µM; in test [5], 62.5 µM; in test [7], 48 µM.
Turning to `CCc1ccc(OP(=O)(NC(C)C(=O)OC)OCC2C=CC(n3cc(C)c(=O)[nH]c3=O)O2)cc1` (stereo not drawn), the 50% cytotoxic concentration (CC50) in test [1] is 60 µM; in test [6], more than 100 µM. Besides, the half-maximal effective concentration (EC50) in test [2] was 0.07 µM; in test [3], 0.16 µM; in test [4] it was 0.057 µM; in test [5], 0.063 µM; in test [7], 0.06 µM.
Turning to `Cc1cn([C@H]2C=C[C@@H](CO)O2)c(=O)[nH]c1=O` [STAVUDINE], the CC50 in test [1] is 174 µM; in test [6], 19 µM. In addition, the EC50 amounted to 0.8 µM in test [2]; 0.775 µM in test [3]; 0.651 µM in test [4]; 0.77 µM in test [5]; 33.3 µM in test [7].
For the molecule `Cc1cn([C@H]2C[C@H](N=[N+]=[N-])[C@@H](CO)O2)c(=O)[nH]c1=O` [ZIDOVUDINE], the CC50 in test [1] is more than 500 µM; in test [6] it was 6 µM. Besides, the EC50 in test [7] was more than 100 µM.

For the origin of these results see ChEMBL document CHEMBL1129557, “Aryl phosphoramidate derivatives of d4T have improved anti-HIV efficacy in tissue culture and may act by the generation of a novel intracellular metabolite” (J Med Chem, 1996).
